Experimental data taken from ChEMBL document CHEMBL1147003, “Anti-Plasmodium activity of imidazole-dioxolane compounds” (Bioorg Med Chem Lett, 2006).

Legend:
CHO [1] = test: Selectivity index as IC50 CHO/IC50 Plasmodium falciparum; type: functional
Plasmodium falciparum = test: Antimalarial activity against Plasmodium falciparum; type: functional, organism-based
How it was run: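 pLDH read-out of P. falciparum growth. Compounds in DMSO (10 mg/mL) serially diluted twofold in duplicate. Non-synchronous culture added at 5% hematocrit, 2% parasitemia. Incubated 72 h at 37 °C under 95% N2/3% CO2/2% O2. Sample of resuspended wells mixed with pLDH assay mixture, absorbance at 540 nm after 1 h. IC50 from non-linear regression, mean ± SD of four independent assays.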

CHO [2] = test: Cytotoxicity against CHO cell line; type: functional, cell-based, Cricetulus griseus
How it was run: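 CHO cells in RPMI-1640 with 10% FBS, 25 mM HEPES and gentamicin, grown to 50% confluency before compounds added in DMSO. Viability after 24 h by MTT (1 mg/mL), 30 min further incubation, medium removed, DMSO added, absorbance at 540 nm. Run in quadruplicate. IC50 by non-linear regression.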

Row | Compound | Ratio IC50 (CHO [1]) | IC50 (Plasmodium falciparum; Plasmodium falciparum) [µM] | IC50 (CHO [2]; Cricetulus griseus, CHO) [µM] | IC50 (Plasmodium falciparum) [µM] | IC50 (CHO [2]; cho) [µM]
1 | C[C@@H]1CO[C@@](CCc2ccccc2)(Cn2ccnc2)O1.Cl | 2226.7 | 0.34 | 668 |  | 
2 | CCC(COC(C)=O)n1ccnc1 (stereo unspecified) | 222.7 | 8.3 | 1850 |  | 
3 | Cc1ccc(S(=O)(=O)OC[C@@H]2CO[C@](CCc3ccc(Cl)cc3)(Cn3ccnc3)O2)cc1 | 3.2 |  |  | 1.2 | 3.8
4 | Oc1ccc(SC[C@@H]2CO[C@@](CCc3ccc(Cl)cc3)(Cn3ccnc3)O2)cc1 | 181.6 | 0.06 | 10.9 |  | 
5 | Cc1ccc(S(=O)(=O)OC[C@@H]2CO[C@@](CCc3ccc(Cl)cc3)(Cn3ccnc3)O2)cc1 | 2.8 | 2.9 | 8 |  | 
6 | Cc1ccc(S(=O)(=O)OC[C@H]2CO[C@](CCc3ccc(Cl)cc3)(Cn3ccnc3)O2)cc1 | 4.6 | 2.8 | 13 |  | 
7 | Cc1ccc(S(=O)(=O)OC[C@H]2CO[C@@](CCc3ccc(Cl)cc3)(Cn3ccnc3)O2)cc1 | 3 | 1.9 | 5.7 |  | 
8 | CSC[C@@H]1CO[C@@](CCc2ccc(Cl)cc2)(Cn2ccnc2)O1.Cl | 4.7 | 2.1 | 9.3 |  | 
9 | Cl.FC[C@@H]1CO[C@@](CCc2ccc(Cl)cc2)(Cn2ccnc2)O1 | 1.2 | 20 | 24 |  | 
10 | Cl.Cl.Nc1ccc(OC[C@@H]2CO[C@@](CCc3ccc(Cl)cc3)(Cn3ccnc3)O2)cc1 | 10.8 | 1.3 | 14 |  | 
11 | Cl.Oc1ccc(OC[C@@H]2CO[C@@](CCc3ccc(Cl)cc3)(Cn3ccnc3)O2)cc1 | 0.8 | 1.1 | 0.9 |  | 
12 | COc1ccc(SC[C@@H]2CO[C@@](CCc3ccc(Cl)cc3)(Cn3ccnc3)O2)cc1.Cl | 1.1 | 3.5 | 3.7 |  | 
13 | Cl.Clc1ccc(CC[C@@]2(Cn3ccnc3)OC[C@@H](CSc3ccc(Cl)cc3)O2)cc1 | 1.3 | 2.5 | 3.3 |  | 
14 | Cl.OC[C@@H]1CO[C@@](CCc2ccc(Cl)cc2)(Cn2ccnc2)O1 | 25.2 | 9 | 227 |  | 
15 | Cl.Clc1ccc(CC[C@@]2(Cn3ccnc3)OC[C@@H](CSc3ccccc3)O2)cc1 | 2.1 | 3.3 | 7 |  | 
16 | Cl.Clc1ccc(CC[C@@]2(Cn3ccnc3)OC[C@@H](CSc3ccc(Br)cc3)O2)cc1 | 13.3 | 0.9 | 12 |  | 
17 | COc1ccc(OC[C@@H]2CO[C@](CCc3ccc(Cl)cc3)(Cn3ccnc3)O2)cc1.Cl | 18.8 | 0.8 | 15 |  | 
18 | Cl.Clc1ccc(CC[C@]2(Cn3ccnc3)OC[C@@H](CSc3ccc4ccccc4c3)O2)cc1 | 7.5 | 1.2 | 9 |  | 
19 | COc1ccc(CCC(O)Cn2ccnc2)cc1.Cl (stereo unspecified) | 3.1 | 38 | 116 |  | 
20 | C[C@H]1CO[C@@](CCc2ccc(Cl)cc2)(Cn2ccnc2)O1.Cl | 9.5 | 4.1 | 39 |  | 
21 | C[C@H]1CO[C@](CCc2ccc(Cl)cc2)(Cn2ccnc2)O1.Cl | 4.6 | 18 | 82 |  | 

Row | Compound | Ratio IC50 (CHO [1]) | IC50 (Plasmodium falciparum; Plasmodium falciparum) [µM] | IC50 (CHO [2]; Cricetulus griseus, CHO) [µM] | IC50 (Plasmodium falciparum) [µM] | IC50 (CHO [2]; cho) [µM]
22 | C[C@@H]1CO[C@@](CCc2ccc(Cl)cc2)(Cn2ccnc2)O1.Cl | 7.3 | 7 | 51 |  | 
23 | Cl.Nc1ccccc1SC[C@H]1CO[C@](CCc2ccc(Cl)cc2)(Cn2ccnc2)O1 | 2 | 3.3 | 6.6 |  | 
24 | Cl.Nc1ccc(SC[C@@H]2CO[C@@](CCc3ccc(Cl)cc3)(Cn3ccnc3)O2)cc1 | 287.7 | 1.3 | 374 |  | 
25 | Cl.Clc1ccc(CCC2(Cn3ccnc3)SCCS2)cc1 | 10.9 | 2.3 | 25 |  | 
26 | Cl.Cl.Nc1ccc(SC[C@H]2CO[C@@](CCc3ccc(Cl)cc3)(Cn3ccnc3)O2)cc1 | 2.2 | 2.7 | 6 |  | 
27 | Cl.Cl.Clc1ccc(CC[C@@]2(Cn3ccnc3)OC[C@@H](CSc3ccncc3)O2)cc1 | 5.5 | 4.9 | 27 |  | 
28 | Cl.Nc1ccc(SC[C@H]2CO[C@](CCc3ccc(Cl)cc3)(Cn3ccnc3)O2)cc1 | 84.7 | 3 | 254 |  | 
29 | Cl.OC(CCc1ccc(Cl)cc1)Cn1ccnc1 (stereo unspecified) | 4.5 | 70 | 314 |  | 
30 | Cc1ccc(S(=O)(=O)OC[C@@H]2CO[C@](CCc3ccc(Cl)cc3)(Cn3ccnc3)O2)cc1.Cl | 10.4 |  |  | 0.67 | 7
31 | Cl.Cl.Nc1ccccc1SC[C@@H]1CO[C@](CCc2ccc(Cl)cc2)(Cn2ccnc2)O1 | 10 | 0.6 | 6 |  | 
32 | Cl.Cl.Nc1cccc(SC[C@@H]2CO[C@](CCc3ccc(Cl)cc3)(Cn3ccnc3)O2)c1 | 60 | 0.3 | 18 |  | 
33 | Cl.Clc1ccc(CCC2(Cn3ccnc3)OCCO2)cc1 | 9.3 | 9 | 84 |  | 
34 | C[C@@H]1CO[C@](CCc2ccc(Cl)cc2)(Cn2ccnc2)O1.Cl | 4.4 | 23 | 102 |  | 
35 | Cl.O=C(CCc1ccc(Cl)cc1)Cn1ccnc1 | 6.7 | 25 | 168 |  | 
36 | Cl.Nc1cccc(SC[C@@H]2CO[C@@](CCc3ccc(Cl)cc3)(Cn3ccnc3)O2)c1 | 5 | 2 | 10 |  | 
37 | Cl.Cl.Nc1ccccc1SC[C@@H]1CO[C@@](CCc2ccc(Cl)cc2)(Cn2ccnc2)O1 | 4.1 | 3.9 | 16 |  | 
38 | Cl.Fc1ccc(COC(CCc2ccc(Cl)cc2)Cn2ccnc2)cc1 (stereo unspecified) | 6.6 | 0.8 | 5.3 |  | 
39 | Cl.Nc1cccc(SC[C@H]2CO[C@](CCc3ccc(Cl)cc3)(Cn3ccnc3)O2)c1 | 3.7 | 2.5 | 9.2 |  | 
40 | Cl.Cl.Nc1cccc(SC[C@H]2CO[C@@](CCc3ccc(Cl)cc3)(Cn3ccnc3)O2)c1 | 7.5 | 1.2 | 9 |  | 
41 | Cl.Cl.Nc1ccccc1SC[C@H]1CO[C@@](CCc2ccc(Cl)cc2)(Cn2ccnc2)O1 | 4.8 | 2.3 | 11 |  | 
42 | Cl.Cl.Nc1ccc(SC[C@@H]2CO[C@](CCc3ccc(Cl)cc3)(Cn3ccnc3)O2)cc1 [AZALANSTAT DIHYDROCHLORIDE] | 16.3 | 0.8 | 13 |  | 
